# Wee1 stabilizer: human Wee1 degradation inhibition, primary screen. HeLa Luc-Wee1K328M stability, luciferase luminescence; 100% = proteasome inhibitor MG132 effect. 220,000 compounds, 1.2% hits. P30291. reporter increase, % at 5 µM;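 active means activation above the mean of all tested compounds plus 3 SD, set per screening run, cut at about 8.8% in these data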;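 further: cells exposed to compound for 20 h before luminescence read; 0% = DMSO alone and 100% = MG132 at 30 µM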
# NF-kB neuron act: NF-kB expression increase, human neuronal cells | AID 1239 | 190,000 compounds, 1.6% hits | NF-kB reporter expression; active compounds read high | fold change at 12.5 µM; in the data active means fold change above about 3.3
# STAT1 act: increases IFN-gamma driven STAT1 reporter signal | NIH 3T3 STAT1-luciferase reporter, luminescence; 100% = IFN-gamma alone, no compound | activation (% of control), % at 5.5 µM | 200,000 compounds, 2.6% hits | AID 932;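 active means activation above the screen-wide mean activation plus 3 SD, cut at about 130% in these data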;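 further: raw ratio to IFN-gamma control signal so 100% means no change and 0% no light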
# Mdm2 ligase inh: inhibitors of human Mdm2 E3 ubiquitin ligase. Q00987. cell-based MDM2 ubiquitination luciferase reporter, 2 h; 0 = plate control, 100 = twice control, blank-subtracted. signal enhancement, % at 5 µM. 210,000 compounds, 0.11% hits;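 active means signal enhancement of 30% or more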;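 further: luminescence tracks abundance of the self-degrading MDM2-luciferase fusion protein; higher signal means inhibition of MDM2 E3 ligase activity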
#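 system = mammalian cells stably expressing self-ubiquitinating, self-degrading MDM2 E3–luciferase fusion | quantity = 2000 cells per well seeded | incubation = 4 h cell settling then 2 h compound exposure, 37 °C | signal = SteadyLite luminescence, 15 min reagent step | benchmarks = plate control and blank wells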
# p97 ATPase inh: blocks human p97 ATPase activity. AID 1481. P55072. recombinant p97 ATPase, Kinase-Glo ATP luminescence, 3 h. inhibition, % at 8 µM. 220,000 compounds, 0.42% hits; in the data active means inhibition above about 15%;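 further: 0% = DMSO vehicle and 100% = wells lacking enzyme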
# Target sequence (P55072 whole entry, looked up): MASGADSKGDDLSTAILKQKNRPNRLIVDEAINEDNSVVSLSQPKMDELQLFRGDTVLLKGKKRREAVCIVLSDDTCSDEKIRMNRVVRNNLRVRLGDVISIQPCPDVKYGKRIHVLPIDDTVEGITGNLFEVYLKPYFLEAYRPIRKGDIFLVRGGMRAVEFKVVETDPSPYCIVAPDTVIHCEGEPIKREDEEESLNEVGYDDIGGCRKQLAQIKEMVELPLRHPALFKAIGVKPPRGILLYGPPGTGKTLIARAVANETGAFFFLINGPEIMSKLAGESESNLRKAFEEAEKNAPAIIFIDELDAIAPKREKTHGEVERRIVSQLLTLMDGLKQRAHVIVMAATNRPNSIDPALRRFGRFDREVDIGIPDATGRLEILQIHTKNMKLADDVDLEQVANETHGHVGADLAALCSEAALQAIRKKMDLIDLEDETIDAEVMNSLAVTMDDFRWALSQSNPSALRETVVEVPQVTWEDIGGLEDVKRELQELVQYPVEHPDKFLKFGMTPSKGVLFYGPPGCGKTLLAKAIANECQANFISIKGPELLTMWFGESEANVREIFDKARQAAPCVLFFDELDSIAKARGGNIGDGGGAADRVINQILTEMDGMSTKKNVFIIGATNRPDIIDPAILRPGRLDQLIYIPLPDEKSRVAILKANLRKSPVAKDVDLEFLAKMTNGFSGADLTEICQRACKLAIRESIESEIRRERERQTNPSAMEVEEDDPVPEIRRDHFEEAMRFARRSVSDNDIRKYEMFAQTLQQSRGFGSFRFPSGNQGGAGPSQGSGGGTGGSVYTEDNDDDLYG
# APP 5'UTR act: APP 5'UTR luciferase reporter activation; activation, % at 2 µM; SH-SY5Y APP 5'UTR luciferase reporter, luminescence; zero percent = DMSO vehicle wells; 190,000 compounds, 1% hits; AID 1276;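 active means activation above a set limit, based on mean plus 3 SD of controls, cut at about 140% in these data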
# p97 confirm: human p97 ATPase inhibition, confirmation; inhibition, % at 8 µM; 760 compounds, 44% hits; recombinant p97 ATPase, Kinase-Glo ATP luminescence; shares compounds with p97 ATPase inh;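 active means percent inhibition of p97 ATPase above a set limit, the primary screen's mean plus 3 SD, cut at about 15% in these data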;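 further: 0% = DMSO wells and 100% = wells lacking p97 protein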
# The depositor's hits bear a star; . = no result shown. An excerpt weighted towards active compounds, which were near 4.6% of everything screened.
SMILES,Wee1 stabilizer,NF-kB neuron act,STAT1 act,Mdm2 ligase inh,p97 ATPase inh,APP 5'UTR act,p97 confirm
O=C(NNc1cc(N2CCOCC2)nc(N2CCOCC2)n1)c1ccc([N+](=O)[O-])cc1,-5.3,1.33,110.3,-88.9,22.5*,6.7,7.1
CCOc1ccc(NC(=S)Nc2ccc3nsnc3c2)cc1,3.5,0.85,106.0,-18.2,33.0*,15.2,29.5*
COc1ccc(OCC(O)CNC(=O)Nc2cc(F)ccc2C)cc1 (centres undefined),-3.1,.,.,6.8,7.4,.,.
N#C/C(=C(/O)c1cc2ccccc2o1)c1nc2ccccc2s1,1.1,.,.,-17.2,25.6*,.,24.2*
COc1cccc(Nc2ccccc2C(=O)O)c1,1.7,1.13,99.9,-7.6,16.2*,7.3,4.8
Cn1c(SCC(=O)c2ccccc2)nnc1-c1ccncc1,0.3,1.19,103.1,-19.8,1.9,-5.6,.
O=C(Nc1cc2c(oc1=O)CCCC2=O)c1cccc(Cl)c1,0.0,1.26,110.3,-5.3,6.9,0.9,.
Cc1ccc(-c2nnn3c2nc(Cl)c2ccccc23)cc1,-2.6,1.3,88.7,-11.0,16.7*,14.6,8.1
C[C@H](NC(=O)c1ccc(Cl)cc1)C(=O)NCCc1ccc(S(N)(=O)=O)cc1,0.9,1.25,98.3,-9.9,1.3,-0.2,.
CCNC(=O)NC(=O)COC(=O)CCc1nc(=O)c2ccccc2n1C,-1.0,1.22,91.9,-2.2,2.1,-22.2,.
Cn1cccc1/C=C1\SC(=Nc2cccc(O)c2)NC1=O,1.1,.,.,-8.0,15.7*,.,12.7
c1ccc(-c2noc(-c3ccc4c(c3)OCO4)n2)nc1,-4.1,0.68,49.0,-92.4,-60.5,-29.9,.
CCNC(=S)N1CCC(C(N)=O)CC1,0.6,.,.,-4.5,4.0,.,.
Cc1nn(-c2cccc(Cl)c2)c2c1C(c1cccnc1)C(C#N)=C(N)O2 (centres undefined),4.0,1.02,95.1,-19.9,16.3*,8.0,9.4
Cc1ccc(Cn2ccc(O)c(Cc3ccccc3)c2=O)cc1,-1.9,0.86,99.2,4.9,-0.3,-18.6,.
COc1ccc(N(C)C(=O)Nc2ccc3nsnc3c2)cc1,2.5,1.32,89.4,-3.9,31.6*,18.3,8.1
Cc1ccc(-n2nc(C)c3c2OC(N)=C(C#N)C3c2ccc(F)cc2)cc1 (centres undefined),-1.0,0.93,97.4,-1.7,19.7*,39.8,2.1
CO/N=C/CC(=O)c1cnc(-c2ccc(Cl)cc2)s1,-0.8,1.49,125.4,17.3,7.5,27.5,.
O=C(Nc1ccc(N2CCOCC2)cc1N1CCOCC1)c1ccc([N+](=O)[O-])cc1,-0.1,1.19,103.3,-3.7,1.9,-4.8,.
Cc1cc(C)cc(-n2c(C)cc(/C=N/NC(=O)CN(c3c(C)cccc3C)S(C)(=O)=O)c2C)c1,0.7,1.15,106.8,-7.7,-1.0,-90.2,.
N#C/C(=C/c1ccc(Br)o1)C(N)=S,2.1,.,.,-8.3,35.1*,.,30.2*
Cc1csc(NC(=O)[C@@H]2CCCN2C(=O)c2cccs2)n1,-1.7,1.1,102.9,-9.9,2.1,7.9,.
CC(C)N(C(=O)Nc1ccc2nsnc2c1)C(C)C,8.5,1.45,89.8,-9.4,42.0*,12.2,16.6*
C=CCN(CC=C)C(=S)Nc1ccc2nsnc2c1,3.3,1.44,100.6,-11.2,18.4*,2.3,4.3
Cc1ccc([N+](=O)[O-])cc1NC(=O)Nc1onc(C)c1C,-2.3,.,.,-16.4,3.2,.,.
SMILES,Wee1 stabilizer,NF-kB neuron act,STAT1 act,Mdm2 ligase inh,p97 ATPase inh,APP 5'UTR act,p97 confirm
O=C(CN1N=C(c2ccc(Cl)cc2)CCC1=O)NCc1cccnc1,-0.2,1.15,100.3,.,-3.9,-1.8,.
Nn1cnnc1N/N=C\c1ccc(-c2ccccc2[N+](=O)[O-])o1,-0.9,0.68,118.5,.,27.3*,13.2,6.6
Cc1ccc(NC(=O)CN(C)C(=O)CSc2nc3ccccc3c(=O)n2Cc2ccco2)cc1,-0.8,0.69,99.8,-7.4,19.4*,-7.5,7.1
CCOc1ccccc1N1CCN(Cc2c(C)n(C)n(-c3ccccc3)c2=O)CC1,-3.8,0.98,95.8,7.1,7.0,-4.2,.
Cc1ccccc1NC(=O)C(Cl)=C(Cl)Cl,-2.7,1.49,84.8,-2.8,27.2*,-1.0,36.1*
O=C1C=CC(=O)N1c1ccc(OC(F)F)cc1,-2.6,1.54,98.0,4.3,-1.2,-56.2,.
O=C(O)c1cc(-c2c[nH]c3ccccc23)nc2ccc3ccccc3c12,-3.3,1.25,88.9,-21.3,19.7*,11.2,19.6*
O=c1[nH]c(/C(Cl)=C/c2cc(Cl)ccc2O)nc2cc(Cl)ccc12,4.6,1.32,101.2,-4.4,29.3*,-14.7,42.0*
Cn1cccc1/C=C1\SC(=Nc2ccc(O)cc2)NC1=O,-0.7,.,.,-5.8,16.5*,.,23.0*
CCOc1ccc(N=C2SC(C(=O)Nc3ccccc3C#N)C(N)=C2C(=O)Nc2ccc(Cl)cc2)cc1 (centres undefined),-0.9,1.02,108.3,1.2,18.9*,13.0,24.2*
NS(=O)(=O)c1ccc(CCNc2ncnc3c2c(-c2ccccc2)cn3-c2ccc(F)cc2)cc1,-1.7,0.35,96.3,-3.6,29.6*,-1.7,24.2*
COc1ccc(CN2CCn3nc(C(=O)NC4CC4)cc3C2=O)cc1,-1.8,1.11,100.5,-33.5,1.2,-8.2,.
Cc1cc(=O)n2[nH]c(-c3ccsc3-n3c(C)ccc3C)cc2n1,-3.7,.,.,.,23.2*,.,12.3
CCCc1cc(=O)[nH]c(SCC(=O)Nc2ccc3c(c2)CCC3)n1,-0.6,1.13,99.1,-68.2,15.1*,-10.6,4.3
O=c1cc(N=Nc2ccc(Cl)cc2)[nH]c(=O)[nH]1,4.3,.,.,-24.4,28.3*,.,15.2*
O=c1c2ccccc2nc2c3ccccc3c(Cl)nn12,5.0,0.95,95.9,4.2,21.2*,-3.9,24.5*
CC(C)(C)Nc1nc2ccc([N+](=O)[O-])cc2o1,1.1,.,.,-2.6,-0.8,.,.
COc1ccccc1C(=O)Oc1cc(N)n(S(=O)(=O)c2ccc(C)cc2)n1,1.5,1.03,88.1,-15.5,28.9*,0.6,39.4*
CC1CC(C)(C)NC(=S)N1CCC(=O)N1CCN(c2ccccc2)CC1 (centres undefined),-3.1,0.97,100.5,7.3,15.2*,14.4,2.7
